Bioassay records deposited in PubChem BioAssay by Sanford-Burnham Center for Chemical Genomics.
Apaf-1 act – activators of human Apaf-1 apoptosome, primary screen, biochemical, DEVD-Rh110 fluorescence, uHTS | Apoptotic protease-activating factor 1 (Homo sapiens), O14727 | Apaf-1 apoptosome caspase-3 activation; active compounds read low | activity change, negative = activation, % at 20 µM | hit rate 0.31% among 330,000 | AID 489031, 2010;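 active = activity change at or below -40% at 20 µM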
Target sequence (O14727 whole entry, looked up): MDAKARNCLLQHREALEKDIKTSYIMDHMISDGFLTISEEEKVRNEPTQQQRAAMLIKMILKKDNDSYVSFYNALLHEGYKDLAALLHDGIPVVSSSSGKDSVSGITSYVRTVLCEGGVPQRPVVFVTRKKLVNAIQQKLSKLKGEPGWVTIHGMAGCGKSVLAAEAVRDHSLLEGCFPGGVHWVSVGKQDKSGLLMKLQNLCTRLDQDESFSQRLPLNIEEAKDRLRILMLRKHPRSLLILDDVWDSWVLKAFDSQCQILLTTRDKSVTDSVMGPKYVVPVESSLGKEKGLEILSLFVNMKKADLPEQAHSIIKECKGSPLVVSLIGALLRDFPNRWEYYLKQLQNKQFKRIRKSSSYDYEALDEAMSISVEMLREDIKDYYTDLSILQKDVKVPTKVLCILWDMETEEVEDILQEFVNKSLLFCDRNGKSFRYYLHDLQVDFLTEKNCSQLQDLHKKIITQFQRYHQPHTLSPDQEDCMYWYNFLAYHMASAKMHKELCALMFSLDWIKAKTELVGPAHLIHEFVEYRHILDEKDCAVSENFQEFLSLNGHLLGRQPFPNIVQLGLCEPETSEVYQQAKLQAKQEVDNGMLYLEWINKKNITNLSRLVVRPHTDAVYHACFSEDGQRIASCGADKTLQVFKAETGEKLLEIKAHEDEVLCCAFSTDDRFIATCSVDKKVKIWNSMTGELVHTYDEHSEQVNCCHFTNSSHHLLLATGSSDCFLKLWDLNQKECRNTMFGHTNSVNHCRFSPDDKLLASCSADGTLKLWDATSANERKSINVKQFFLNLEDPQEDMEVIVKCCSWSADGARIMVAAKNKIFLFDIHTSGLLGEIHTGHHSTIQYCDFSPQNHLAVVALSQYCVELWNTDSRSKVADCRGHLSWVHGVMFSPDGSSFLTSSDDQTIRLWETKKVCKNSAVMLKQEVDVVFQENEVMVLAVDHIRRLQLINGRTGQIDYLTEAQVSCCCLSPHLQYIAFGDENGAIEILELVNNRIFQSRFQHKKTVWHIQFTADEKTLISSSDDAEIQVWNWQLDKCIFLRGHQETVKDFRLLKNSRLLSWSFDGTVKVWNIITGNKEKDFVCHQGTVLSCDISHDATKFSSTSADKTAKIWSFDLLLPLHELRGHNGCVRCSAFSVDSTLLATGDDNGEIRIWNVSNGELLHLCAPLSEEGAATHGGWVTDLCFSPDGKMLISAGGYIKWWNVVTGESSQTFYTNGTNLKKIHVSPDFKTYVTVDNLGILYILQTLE
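Assay system – biochemical Apaf-1 apoptosome reconstitution · Medium – 20 mM HEPES buffer, pH 7.5, containing CHAPS and BSA · Incubation – 30 min preincubation, 50 min reaction, room temperature · Measured by – Caspase-3-released Rh110 fluorescence, 540 nm emission, 480 nm excitation · Read-out – Caspase-3 cleavage activity downstream of Apaf-1 activation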
Rh110 act interf – Rh110 fluorescence interference by putative Apaf-1 activators, confirmation, artefact control for Apaf-1 activator project, biochemical, 20 µM. shares compounds with Apaf-1 act. quenched caspase reaction, Ex480/Em540. fluorescence interference (activity change), % at 20 µM, hits read low. 980 tested, under 10 active;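 active = mean activity change at or below -40% when tested at 20 µM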
Apaf-1 act conf2 – Apaf-1 activators, single-dose retest, confirmation, biochemical, fluorescence, DEVD-Rh110, 20 µM; shares compounds with Apaf-1 act; reconstituted apoptosome caspase-3 activity; active compounds read low; activity change, negative = activation, % at 20 µM; hit rate 5% among 980; AID 504617, 2011;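 active = mean activity change at or below -40%, meaning activation of 40% or more, at 20 µM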
Fluor interf act – fluorescence interference of Apaf-1 activator hits, dose response, artefact control for Apaf-1 activator project | AID 588592, 2011 | shares compounds with Apaf-1 act | 55 tested, under 10 active | fluorescence interference counterscreen, Apaf-1 activator assay | EC50, µM; call rule not given here
Starred values were filed as active, the others as inactive. Not all results are given here.

For CN1CCc2nc(SCc3ccc(Cl)cc3)c(C#N)c(-c3cccs3)c2C1 the results were Apaf-1 act 83.
Cc1cccc(CC(=O)NCCn2c(C)cc3ccccc32)c1 was read as Apaf-1 act 41.
`COc1ccc2cc(C(c3nnnn3C3CCCC3)N3CCc4ccccc4C3)c(=O)[nH]c2c1` (stereo not drawn) gave Apaf-1 act 72.
COC(=O)c1cccc(C23CC4(C2)[C@H](CN(CC2CCCCC2)[C@@H]4c2ccccc2)C3c2ccccc2)c1 (stereo partly drawn) was read as Apaf-1 act 40.
Screening COc1ccc(N2CCCn3c2nc2c3c(=O)n(Cc3ccc(C)cc3)c(=O)n2C)c(OC)c1 returned Apaf-1 act -100*, Rh110 act interf 8 and Apaf-1 act conf2 21.
Cc1ccc(-c2cc(C(=O)O)c3cc(Br)ccc3n2)s1 was read as Apaf-1 act 11.
For CCOC(=O)c1cnc(SCC(=O)N2CCN(C(=O)c3ccco3)CC2)nc1N the results were Apaf-1 act -93*, Rh110 act interf 1 and Apaf-1 act conf2 10.
For CCC(CO)Oc1cc(NCc2ccc(F)cc2)c2ncn(C(C)C)c2c1 (stereo not drawn) the results were Apaf-1 act 43.
`NS(=O)(=O)c1ccc(NC2=CC(=O)C(=O)c3ccccc32)cc1` gave Apaf-1 act 95.
Screening Cc1ccc(NC(=O)CCC(=O)OCc2ccc(Br)cc2)cc1 returned Apaf-1 act -46*, Rh110 act interf -17 and Apaf-1 act conf2 9.
For CCN(CC)CCOc1ccc(/C(=C(/Cl)c2ccccc2)c2ccccc2)cc1 the results were Apaf-1 act 66.
For O=C1C(=O)N(CCN2CCOCC2)C(c2ccc([N+](=O)[O-])cc2)/C1=C(/O)c1ccc2c(c1)OCO2 (stereo not drawn) the results were Apaf-1 act -319*, Rh110 act interf -7 and Apaf-1 act conf2 12.
COc1ccc(CN2CCN(C(c3ccc(F)cc3)c3ccc(F)cc3)CC2)c(OC)c1OC was read as Apaf-1 act 48.
`C#CCOCCOCCOCCNc1nc(N2CCN(C(=O)CCCCCCCCCCNC(=O)[C@H](CCCCN)n3cc(C)nn3)CC2)nc(N2CCN(C(=O)CCCCCCCCCCNC(=O)[C@H](CCCCN)n3cc(CCCC(=O)O)nn3)CC2)n1` gave Apaf-1 act 63.
Oc1c(Br)cc(C=Nc2ccc3nc(-c4ccccc4)[nH]c3c2)c(O)c1Br was read as Apaf-1 act 65.
Screening CCOC(=O)c1c(NC(=O)CN2CCN(C(=O)c3ccco3)CC2)sc2c1CCCC2 returned Apaf-1 act 48.
CC(C)[C@H](CN1CCC[C@H]1CN1C(N)=NC[C@H]1C(C)C)N1C[C@@H](Cc2ccccc2)N(CCCC2CCCC2)C1=N was read as Apaf-1 act 63.
O=C1c2ccccc2-c2nnc(-c3ccc(F)cc3)cc21 was read as Apaf-1 act 78.
C=C(C)C(=O)Nc1cccc(C2=NOC3(C2)C[C@@H](C(N)=O)N(C(=O)/C=C/C=C/C)C3)c1 (stereo partly drawn) was read as Apaf-1 act -326*, Rh110 act interf -3, Apaf-1 act conf2 -129* and Fluor interf act >100.
For O=C(NCC(c1ccc(F)cc1)N1CCOCC1)c1cccnc1Sc1ccccc1 (stereo not drawn) the results were Apaf-1 act -57*, Rh110 act interf 8 and Apaf-1 act conf2 12.
OC(c1ccccc1)c1cccnc1 (stereo not drawn) was read as Apaf-1 act -54*, Rh110 act interf -7 and Apaf-1 act conf2 9.
Screening C=C(C)C(=O)Nc1ccc(OC(F)(F)C(F)F)c(NC(=O)C(=C)C)c1 returned Apaf-1 act -85*, Rh110 act interf 4 and Apaf-1 act conf2 -21.
`Oc1ccc(N=Cc2ccc(OCc3ccccc3)cc2)cc1` gave Apaf-1 act 93.
For CCC[C@@H](CN1CCC[C@H]1CN1C(N)=NC[C@@H]1Cc1ccccc1)N1C[C@@H](Cc2ccccc2)N(CCc2ccc(Cl)c(Cl)c2)C1=N the results were Apaf-1 act 78.
For C1CCC(C(CC2CCCCN2)C2CCCCC2)CC1 (stereo not drawn) the results were Apaf-1 act 60.
COC(=O)c1c(NC(=O)c2nc3ccccc3s2)sc2c1CC(C)(C)NC2(C)C was read as Apaf-1 act 58.
`CCN1CCN(CCc2nc3cc(NC(=O)COc4ccccc4)ccc3n2C)CC1` gave Apaf-1 act 51.
Screening C#CCOCCOCCOCCNc1nc(N2CCN(C(=O)CCCCCCCCCCNC(=O)[C@H]([C@@H](C)CC)n3cc(CCCCN=C(N)N)nn3)CC2)nc(N2CCN(C(=O)CCCCCCCCCCNC(=O)[C@H](CCCN=C(N)N)n3cc(C[C@@H](C)CC)nn3)CC2)n1 returned Apaf-1 act 46.
CC(C)(C)NC(=O)[C@@H]1C[C@@H]2CCCC[C@@H]2CN1C[C@@H](O)[C@H](Cc1ccccc1)NC(=O)[C@H](CC(N)=O)NC(=O)c1ccc2ccccc2n1 was read as Apaf-1 act 35.
For CCN(c1ccccc1)S(=O)(=O)c1ccc(Cl)c(NC(=O)CN2CCN(C)CC2)c1 the results were Apaf-1 act 52.
For Oc1c(Br)cc(Br)cc1C=Nc1ccc2[nH]ncc2c1 the results were Apaf-1 act 84.
O=C1C(=C(O)c2ccccc2)C(=O)c2ccccc21 was read as Apaf-1 act 41.
`Cc1cccc(/C=N/Nc2cc(N3CCOCC3)nc(N3CCOCC3)n2)c1` gave Apaf-1 act 68.
CC1(OC(=O)c2cccs2)C(=O)C=C2C=C3CCCN3C=C2C1=O (stereo not drawn) was read as Apaf-1 act 62.
For Cc1ncc([N+](=O)[O-])n1CCN1C(=O)c2ccccc2C1=O the results were Apaf-1 act -144*, Rh110 act interf -3 and Apaf-1 act conf2 9.
Screening CCSCCC(NC1=CC(=O)CC(C)(C)C1)C(=O)O (stereo not drawn) returned Apaf-1 act 49.
`C#CC(CC)(CC)NC(=O)/C=C/C(=O)O` gave Apaf-1 act -566*, Rh110 act interf 7 and Apaf-1 act conf2 11.
Screening CCOc1ccccc1NC(=O)CCS(=O)(=O)c1ccc(Br)cc1 returned Apaf-1 act -220*, Rh110 act interf 12, Apaf-1 act conf2 -128* and Fluor interf act >100.
For CC1(C)S[C@@H]2[C@H](NC(=O)[C@H](N)c3ccccc3)C(=O)N2[C@H]1C(=O)O the results were Apaf-1 act -2.
For Nc1ccc2cn[nH]c2c1 the results were Apaf-1 act 52.
Cc1ccc(S(=O)(=O)NC(=O)Nc2ccccc2)cc1 was read as Apaf-1 act -529*, Rh110 act interf 2 and Apaf-1 act conf2 8.
For COC(=O)c1nn(-c2ccc(OC)cc2)c(=O)cc1NN the results were Apaf-1 act 42.
Screening CN(CC(=O)Nc1ccc2c(c1)OCCO2)S(=O)(=O)c1cccc2cccnc12 returned Apaf-1 act -115*, Rh110 act interf 13 and Apaf-1 act conf2 13.
Screening COc1ccc(C(=O)Nc2ccc(C(=O)c3ccccc3)cc2)cc1 returned Apaf-1 act -385*, Rh110 act interf -2 and Apaf-1 act conf2 2.
Screening CC1(C)Cc2c(sc(NC(=O)COc3cccc4ccccc34)c2C#N)C(C)(C)N1 returned Apaf-1 act 46.
Screening C=C(C)C(=O)Nc1cccc(C2=NOC3(C2)C[C@@H](C(N)=O)N(C(=O)CC(c2ccccc2)c2ccccc2)C3)c1 (stereo partly drawn) returned Apaf-1 act -107*, Rh110 act interf 14 and Apaf-1 act conf2 -36.
